Data as given in ChEMBL document CHEMBL1123494, “Irreversible blockage of opioid receptor types by ester homologues of beta-funaltrexamine” (J Med Chem, 1986).
Several values for one entry are separate records, joined by “and”; a condition that tells them apart may be missing. Identical values can stand only once.

Experiments:
[1] = tested on: Opioid receptors; mu/kappa/delta; experiment: Compound was tested for irreversible antagonist activity against opioid receptor in mouse vas deferens expressed as IC50 of DADLE divided by the compound; format: functional, tissue-based
How it was run: (§1)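 Mouse vas deferens incubated 30 min with 200 nM test ligand, then washed thoroughly (20 times). Morphine and DADLE dose-response curves were rerun in the same tissue. Ratio = agonist IC50 after treatment / control IC50 in that tissue. Where the standard agonist gave under 65% response after treatment, an IC20 was estimated from the plotted dose-response curve. Means of three determinations unless otherwise noted.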

[2] = target: T1, Opioid receptors; mu/kappa/delta (Homo sapiens) (UniProt P41145+P41143+P35372); experiment: Compound was tested for irreversible antagonist activity against opioid receptor in mouse vas deferens expressed as IC50 of morphine divided by the compound; format: functional, tissue-based; how it was run: as §1
Opioid receptor [3] = target: Opioid receptor (Mus musculus, UniProt P42866+P32300+P33534); experiment: Compound was tested for agonist activity against opioid receptor in mouse vas deferens preparation; format: functional
[4] = tested on: Opioid receptors; mu/kappa/delta; experiment: Compound was tested for agonist potency against opioid receptor in guinea pig ileal longitudinal muscle expressed as IC50 of morphine divided by the compound; format: functional
Opioid receptor [5] = target: Opioid receptor (Rattus norvegicus, UniProt P33533+P34975+P33535); experiment: The compound was tested for binding affinity against opioid receptor in rat brain membranes, using [3H]dihydromorphine as the radioligand; format: cell membranes
How it was run: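 Rat forebrain was homogenised in ice-cold 0.05 M Tris-HCl pH 7.4 and washed twice by centrifugation at 4 °C. It was preincubated 10 min at 37 °C, washed again and resuspended at 10 mg/mL. Triplicate tubes held 1 nM [3H]dihydromorphine and at least seven drug concentrations, incubated 40 min at room temperature, then vacuum-filtered. Nonspecific binding was set with 10⁻⁶ M naloxone. Values are mean ± SEM of three experiments.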

[6] = target: Opioid receptors; mu and delta (Mus musculus) (UniProt P42866+P32300); experiment: Irreversible antagonist activity against opioid receptor in mouse vas deferens at 200 nM relative to IC50 of nalorphine; format: functional, tissue-based
[7] = tested on: Opioid receptors; mu/kappa/delta; experiment: Compound was tested for irreversible antagonist activity against opioid receptor in mouse vas deferens at a concentration of 20 nM expressed as IC50 of morphine divided by the compound; format: functional
[8] = target: T1, Opioid receptors; mu/kappa/delta (Homo sapiens); experiment: Compound was tested for irreversible antagonist activity against opioid receptor in mouse vas deferens at a concentration of 200 nM, expressed as IC50 of nalorphine divided by the compound; format: functional
[9] = target: T1, Opioid receptors; mu/kappa/delta (Homo sapiens); experiment: Compound was tested for irreversible antagonist activity against opioid receptor in mouse vas deferens, expressed as IC50 of morphine divided by the compound; format: functional
How it was run: (§2)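 Mouse vas deferens tissue incubated 30 min with test ligand at 200 nM, then washed thoroughly (20 times). Standard agonist (morphine or DADLE) IC50 redetermined and divided by control IC50 from the same tissue (treated/control ratio). Where the agonist gave under 65% response after treatment, an IC20 was estimated from the plotted dose-response curve. Means of three determinations unless otherwise noted.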

[10] = target: T1, Opioid receptors; mu/kappa/delta (Homo sapiens); experiment: Compound was tested for irreversible antagonist activity against opioid receptor in mouse vas deferens at a concentration of 20 nM, expressed as IC50 of nalorphine divided by the compound; format: functional
[11] = target: T1, Opioid receptors; mu/kappa/delta (Homo sapiens); experiment: Compound was tested for irreversible antagonist activity against opioid receptor in mouse vas deferens, expressed as IC50 of DADLE divided by compound; format: functional; how it was run: as §2
[12] = target: T1, Opioid receptors; mu/kappa/delta (Homo sapiens); experiment: Compound was tested for irreversible antagonist activity against opioid receptor in mouse vas deferens at a concentration of 100 nM, expressed as IC50 of morphine divided by the compound; format: functional
[13] = target: T1, Opioid receptors; mu/kappa/delta (Homo sapiens); experiment: Compound was tested for irreversible antagonist activity against opioid receptor in mouse vas deferens at a concentration of 20 nM, expressed as IC50 of morphine divided by the compound; format: functional
[14] = target: T1, Opioid receptors; mu/kappa/delta (Homo sapiens); experiment: Compound was tested for irreversible antagonist activity against opioid receptor in mouse vas deferens expressed as IC50 of morphine divided by the compound (experiment. 2); format: functional, tissue-based; how it was run: as §1
[15] = target: T1, Opioid receptors; mu/kappa/delta (Homo sapiens); experiment: Compound was tested for irreversible antagonist activity against opioid receptor in mouse vas deferens expressed as IC50 of morphine divided by the compound (experiment 1); format: functional, tissue-based; how it was run: as §1
[16] = target: T2, Opioid receptor (Mus musculus) (UniProt P42866+P32300+P33534); experiment: Compound was tested for irreversible antagonist activity against opioid receptor in mouse vas deferens expressed as IC20 of morphine divided by the compound; format: functional, tissue-based; how it was run: as §1
Mus musculus = species on record: Mus musculus; experiment: Compound was tested for partial agonism in presence of morphine at conc. of 3 e-5; format: functional
[17] = target: T2, Opioid receptor (Mus musculus); experiment: Compound was tested for agonist activity against opioid receptor in mouse vas deferens preparation at concentration of 1E-7 M; format: functional

T1 sequence (P35372 whole entry, looked up): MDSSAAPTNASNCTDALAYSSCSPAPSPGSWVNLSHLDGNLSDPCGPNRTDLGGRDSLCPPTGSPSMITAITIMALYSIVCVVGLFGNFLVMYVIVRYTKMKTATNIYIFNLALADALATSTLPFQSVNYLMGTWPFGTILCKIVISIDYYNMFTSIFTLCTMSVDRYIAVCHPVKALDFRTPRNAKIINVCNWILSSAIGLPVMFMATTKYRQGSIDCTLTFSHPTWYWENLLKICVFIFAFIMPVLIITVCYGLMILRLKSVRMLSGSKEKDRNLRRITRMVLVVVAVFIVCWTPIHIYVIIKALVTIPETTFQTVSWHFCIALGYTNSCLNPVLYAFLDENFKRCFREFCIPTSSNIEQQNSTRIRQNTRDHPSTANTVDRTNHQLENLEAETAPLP
T1 sequence (P41143 whole entry, looked up): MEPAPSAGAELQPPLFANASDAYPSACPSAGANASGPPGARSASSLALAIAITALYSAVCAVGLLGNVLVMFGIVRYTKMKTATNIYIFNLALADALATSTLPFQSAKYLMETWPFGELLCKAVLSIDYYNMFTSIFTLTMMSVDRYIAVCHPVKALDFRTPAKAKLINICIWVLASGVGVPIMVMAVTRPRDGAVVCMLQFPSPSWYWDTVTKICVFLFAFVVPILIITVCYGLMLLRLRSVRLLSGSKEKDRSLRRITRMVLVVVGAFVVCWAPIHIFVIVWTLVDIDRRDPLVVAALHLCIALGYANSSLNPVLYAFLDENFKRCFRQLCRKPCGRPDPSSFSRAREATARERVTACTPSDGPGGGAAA
T1 sequence (P41145 whole entry, looked up): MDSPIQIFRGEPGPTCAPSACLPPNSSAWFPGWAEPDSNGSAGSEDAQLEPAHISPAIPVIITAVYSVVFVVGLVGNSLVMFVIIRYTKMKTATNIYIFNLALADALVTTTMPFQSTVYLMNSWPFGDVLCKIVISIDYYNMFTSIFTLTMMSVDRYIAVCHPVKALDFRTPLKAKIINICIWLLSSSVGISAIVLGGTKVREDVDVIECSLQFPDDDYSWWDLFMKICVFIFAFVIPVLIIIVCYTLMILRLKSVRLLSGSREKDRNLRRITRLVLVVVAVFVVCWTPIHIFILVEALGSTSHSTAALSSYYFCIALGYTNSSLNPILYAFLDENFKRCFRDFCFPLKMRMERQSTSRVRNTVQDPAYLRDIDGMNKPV
T2 sequence (P32300 whole entry, looked up): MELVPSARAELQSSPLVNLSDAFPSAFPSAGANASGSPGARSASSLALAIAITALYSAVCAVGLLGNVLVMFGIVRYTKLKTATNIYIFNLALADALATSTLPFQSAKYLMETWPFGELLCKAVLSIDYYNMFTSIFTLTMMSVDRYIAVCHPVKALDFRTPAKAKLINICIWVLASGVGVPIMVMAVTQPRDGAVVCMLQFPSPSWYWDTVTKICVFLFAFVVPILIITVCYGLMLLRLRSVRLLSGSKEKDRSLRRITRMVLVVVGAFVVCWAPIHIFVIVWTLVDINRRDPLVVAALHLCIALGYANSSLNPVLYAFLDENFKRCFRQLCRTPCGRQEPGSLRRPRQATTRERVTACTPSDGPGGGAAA
T2 sequence (P33534 whole entry, looked up): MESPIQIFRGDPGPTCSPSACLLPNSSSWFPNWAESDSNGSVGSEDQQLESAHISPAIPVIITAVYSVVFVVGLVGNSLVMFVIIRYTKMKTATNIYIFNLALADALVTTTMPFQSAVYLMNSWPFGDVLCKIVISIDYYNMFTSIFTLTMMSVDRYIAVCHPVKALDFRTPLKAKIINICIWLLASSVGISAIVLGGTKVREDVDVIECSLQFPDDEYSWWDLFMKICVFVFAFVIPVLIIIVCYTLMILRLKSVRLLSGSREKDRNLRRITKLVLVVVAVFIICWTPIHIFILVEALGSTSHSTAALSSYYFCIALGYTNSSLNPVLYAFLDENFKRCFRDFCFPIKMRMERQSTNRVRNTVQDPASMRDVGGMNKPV
T2 sequence (P42866 whole entry, looked up): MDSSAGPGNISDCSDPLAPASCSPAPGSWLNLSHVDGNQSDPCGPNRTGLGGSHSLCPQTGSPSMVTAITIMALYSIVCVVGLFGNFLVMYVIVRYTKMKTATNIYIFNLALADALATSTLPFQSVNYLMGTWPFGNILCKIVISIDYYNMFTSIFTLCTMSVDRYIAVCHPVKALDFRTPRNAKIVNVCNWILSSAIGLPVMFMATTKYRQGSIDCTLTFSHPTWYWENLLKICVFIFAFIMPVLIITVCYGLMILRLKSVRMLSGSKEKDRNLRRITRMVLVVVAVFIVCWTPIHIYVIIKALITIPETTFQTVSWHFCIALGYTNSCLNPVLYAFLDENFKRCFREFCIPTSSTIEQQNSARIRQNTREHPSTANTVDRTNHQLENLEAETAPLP
Chain of Opioid receptors; mu and delta (Mus musculus) (P32300 whole entry, looked up): as the sequence (P32300 whole entry, looked up) above
Chain of Opioid receptors; mu and delta (Mus musculus) (P42866 whole entry, looked up): as the sequence (P42866 whole entry, looked up) above

Row | Compound | Ratio [1] | Ratio [2] | IC50 (Opioid receptor [3]) [nM] | Potency ratio [4] | IC50 (Opioid receptor [5]) [nM] | Ratio [6] | Ratio [7] | Ratio [8] | Ratio [9] | Ratio [10] | Ratio [11] | Ratio [12] | Ratio [13] | Ratio [14] | Ratio [15] | IC20 [16] [nM] | Activity (Mus musculus) [%] | inhibition [17] [%]
1 | CCOC(=O)/C=C/C(=O)N[C@@H]1CC[C@@]2(O)C3Cc4ccc(O)c5c4C2(CCN3CC2CC2)[C@H]1O5 (some centres not stated) | 1.24 | 2.53 | 13 | 16.1 | 0.64 | 1.67 | 1.75 and 2.22 | 2.06 |  |  |  |  |  |  |  |  |  | 
2 | COC(=O)/C=C/C(=O)N[C@@H]1CC[C@@]2(O)[C@H]3Cc4ccc(O)c5c4[C@@]2(CCN3CC2CC2)[C@H]1O5 |  |  | 82 | 5 | 1.03 |  |  |  | 10.6 | 1.2 | 1.1 | 12 | 6 |  |  |  |  | 
3 | O=C(/C=C/C(=O)OCCc1ccccc1)N[C@@H]1CC[C@@]2(O)C3Cc4ccc(O)c5c4C2(CCN3CC2CC2)[C@H]1O5 (some centres not stated) | 3.73 |  | 70.1 | 10.4 | 0.015 |  | 4.84 and 2.88 |  |  |  |  |  |  | 24.4 | 64.7 |  |  | 
4 | CCCOC(=O)/C=C/C(=O)N[C@@H]1CC[C@@]2(O)C3Cc4ccc(O)c5c4C2(CCN3CC2CC2)[C@H]1O5 (some centres not stated) | 1.52 |  | 21 | 147 | 1.56 |  | 2.46 and 1.69 |  |  |  |  |  |  |  |  | 200 | 56 | 
5 | CCCCOC(=O)/C=C/C(=O)N[C@@H]1CC[C@@]2(O)C3Cc4ccc(O)c5c4C2(CCN3CC2CC2)[C@H]1O5 (some centres not stated) | 1.75 | 10 | 7 | 66.1 | 1.65 |  | 5.05 and 4.42 |  |  |  |  |  |  |  |  |  |  | 
6 | O=C(/C=C/C(=O)OCc1ccccc1)N[C@@H]1CC[C@@]2(O)C3Cc4ccc(O)c5c4C2(CCN3CC2CC2)[C@H]1O5 (some centres not stated) | 1.39 |  |  | 1.41 | 0.3 |  | 6.33 and 5.85 |  |  |  |  |  |  |  |  | 400 |  | 57
